Source: ChEMBL document CHEMBL2202974 (J Med Chem, 2011)

Key:
Brain [1] = assay: Drug uptake in rat brain at 6 ug/ml, iv at 10 mins by LC/MS analysis; assay type: ADME, organism-based; details: in vivo
Outline: (§1)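 Male Sprague-Dawley rats (230–280 g), non-anesthetised. Ligand in 25% β-cyclodextrin diluted to 6 μg/mL and given iv via tail vein at 0.5 mL/kg (3 μg/kg), n = 3–4 per group. Rats killed at 10, 20, 40 or 60 min. Hypothalamus and striatum extracted in acetonitrile/0.1% formic acid and quantified by LC-MS/MS against spiked brain standards. Result expressed as %SUV.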

Brain [2] = assay: Drug uptake in rat brain at 6 ug/ml, iv after 1 hr by LC/MS analysis; assay type: ADME, organism-based; details: in vivo; outline: as §1
Brain [3] = assay: Drug uptake in rat brain at 6 ug/ml, iv up to 1 hr by LC/MS analysis; assay type: ADME, organism-based; details: in vivo; outline: as §1
[4] = Lipophilicity, log D of the compound by shake flask method; assay type: physicochemical; details: octanol/water
Outline: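 Shake-flask log D at pH 7.4 on the nonradioactive compound. Each enantiomer was measured.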

[5] = Drug uptake in SB612111-pretreated monkey lateral temporal cortex at 4.92 to 6.6 mCi, iv administered at 10 mins post SB612111-treatment measured from 10 to 120 mins by PET imaging analysis; assay type: ADME, organism-based, Macaca mulatta; details: rhesus monkey, in vivo
[6] = Drug uptake in SB612111-pretreated monkey amygdala at 4.92 to 6.6 mCi, iv administered at 10 mins post SB612111-treatment measured from 10 to 120 mins by PET imaging analysis; assay type: ADME, organism-based, Macaca mulatta; details: rhesus monkey, in vivo
[7] = Drug uptake in SB612111-pretreated monkey caudate at 4.92 to 6.6 mCi, iv administered at 10 mins post SB612111-treatment measured from 10 to 120 mins by PET imaging analysis; assay type: ADME, organism-based, Macaca mulatta, Caudate nucleus; details: rhesus monkey, in vivo
[8] = Drug uptake in SB612111-pretreated monkey cerebellum at 4.92 to 6.6 mCi, iv administered at 10 mins post SB612111-treatment measured from 10 to 120 mins by PET imaging analysis; assay type: ADME, organism-based, Macaca mulatta; details: rhesus monkey, in vivo
[9] = Drug uptake in SB612111-pretreated monkey hypothalamus at 4.92 to 6.6 mCi, iv administered at 10 mins post SB612111-treatment measured from 10 to 120 mins by PET imaging analysis; assay type: ADME, organism-based, Macaca mulatta; details: rhesus monkey, in vivo
[10] = Drug uptake in SB612111-pretreated monkey lateral temporal cortex at 4.92 to 6.6 mCi, iv administered at 10 mins post SB612111-treatment measured within 10 mins by PET imaging analysis; assay type: ADME, organism-based, Macaca mulatta; details: rhesus monkey, in vivo
[11] = Drug uptake in SB612111-pretreated monkey amygdala at 4.92 to 6.6 mCi, iv administered at 10 mins post SB612111-treatment measured within 10 mins by PET imaging analysis; assay type: ADME, organism-based, Macaca mulatta; details: rhesus monkey, in vivo
[12] = Drug uptake in SB612111-pretreated monkey caudate at 4.92 to 6.6 mCi, iv administered at 10 mins post SB612111-treatment measured within 10 mins by PET imaging analysis; assay type: ADME, organism-based, Macaca mulatta, Caudate nucleus; details: rhesus monkey, in vivo
[13] = Drug uptake in SB612111-pretreated monkey cerebellum at 4.92 to 6.6 mCi, iv administered at 10 mins post SB612111-treatment measured within 10 mins by PET imaging analysis; assay type: ADME, organism-based, Macaca mulatta; details: rhesus monkey, in vivo
[14] = Drug uptake in SB612111-pretreated monkey hypothalamus at 4.92 to 6.6 mCi, iv administered at 10 mins post SB612111-treatment measured within 10 mins by PET imaging analysis; assay type: ADME, organism-based, Macaca mulatta; details: rhesus monkey, in vivo
[15] = Drug uptake in monkey lateral temporal cortex at 4.92 to 6.6 mCi, iv administered as bolus dose measured at 120 mins by PET imaging analysis; assay type: ADME, organism-based, Macaca mulatta; details: rhesus monkey, in vivo, 2 h
[16] = Drug uptake in monkey amygdala at 4.92 to 6.6 mCi, iv administered as bolus dose measured at 120 mins by PET imaging analysis; assay type: ADME, organism-based, Macaca mulatta; details: rhesus monkey, in vivo, 2 h
[17] = Drug uptake in monkey caudate at 4.92 to 6.6 mCi, iv administered as bolus dose measured at 120 mins by PET imaging analysis; assay type: ADME, organism-based, Macaca mulatta, Caudate nucleus; details: rhesus monkey, in vivo, 2 h
[18] = Drug uptake in monkey cerebellum at 4.92 to 6.6 mCi, iv administered as bolus dose measured at 120 mins by PET imaging analysis; assay type: ADME, organism-based, Macaca mulatta; details: rhesus monkey, in vivo, 2 h
[19] = Drug uptake in monkey hypothalamus at 4.92 to 6.6 mCi, iv administered as bolus dose measured at 120 mins by PET imaging analysis; assay type: ADME, organism-based, Macaca mulatta; details: rhesus monkey, in vivo, 2 h
[20] = Drug uptake in monkey lateral temporal cortex at 4.92 to 6.6 mCi, iv administered as bolus dose measured up to 20 mins by PET imaging analysis; assay type: ADME, organism-based, Macaca mulatta; details: rhesus monkey, in vivo
[21] = Drug uptake in monkey amygdala at 4.92 to 6.6 mCi, iv administered as bolus dose measured up to 20 mins by PET imaging analysis; assay type: ADME, organism-based, Macaca mulatta; details: rhesus monkey, in vivo
[22] = Drug uptake in monkey caudate at 4.92 to 6.6 mCi, iv administered as bolus dose measured up to 20 mins by PET imaging analysis; assay type: ADME, organism-based, Macaca mulatta, Caudate nucleus; details: rhesus monkey, in vivo
[23] = Drug uptake in monkey cerebellum at 4.92 to 6.6 mCi, iv administered as bolus dose measured up to 20 mins by PET imaging analysis; assay type: ADME, organism-based, Macaca mulatta; details: rhesus monkey, in vivo
[24] = Drug uptake in monkey hypothalamus at 4.92 to 6.6 mCi, iv administered as bolus dose measured up to 20 mins by PET imaging analysis; assay type: ADME, organism-based, Macaca mulatta; details: rhesus monkey, in vivo
[25] = Drug uptake in SB612111-pretreated monkey lateral temporal cortex at 4.92 to 6.6 mCi, iv administered at 10 mins post SB612111-treatment measured from 10 to 90 mins by PET imaging analysis; assay type: ADME, organism-based, Macaca mulatta; details: rhesus monkey, in vivo
[26] = Drug uptake in SB612111-pretreated monkey amygdala at 4.92 to 6.6 mCi, iv administered at 10 mins post SB612111-treatment measured from 10 to 90 mins by PET imaging analysis; assay type: ADME, organism-based, Macaca mulatta; details: rhesus monkey, in vivo
[27] = Drug uptake in SB612111-pretreated monkey caudate at 4.92 to 6.6 mCi, iv administered at 10 mins post SB612111-treatment measured from 10 to 90 mins by PET imaging analysis; assay type: ADME, organism-based, Macaca mulatta, Caudate nucleus; details: rhesus monkey, in vivo
[28] = Drug uptake in SB612111-pretreated monkey cerebellum at 4.92 to 6.6 mCi, iv administered at 10 mins post SB612111-treatment measured from 10 to 90 mins by PET imaging analysis; assay type: ADME, organism-based, Macaca mulatta; details: rhesus monkey, in vivo
[29] = Drug uptake in SB612111-pretreated monkey hypothalamus at 4.92 to 6.6 mCi, iv administered at 10 mins post SB612111-treatment measured from 10 to 90 mins by PET imaging analysis; assay type: ADME, organism-based, Macaca mulatta; details: rhesus monkey, in vivo
[30] = Drug uptake in monkey lateral temporal cortex at 4.92 to 6.6 mCi, iv administered as bolus dose measured at 90 mins by PET imaging analysis; assay type: ADME, organism-based, Macaca mulatta; details: rhesus monkey, in vivo
[31] = Drug uptake in monkey amygdala at 4.92 to 6.6 mCi, iv administered as bolus dose measured at 90 mins by PET imaging analysis; assay type: ADME, organism-based, Macaca mulatta; details: rhesus monkey, in vivo
[32] = Drug uptake in monkey caudate at 4.92 to 6.6 mCi, iv administered as bolus dose measured at 90 mins by PET imaging analysis; assay type: ADME, organism-based, Macaca mulatta, Caudate nucleus; details: rhesus monkey, in vivo
[33] = Drug uptake in monkey cerebellum at 4.92 to 6.6 mCi, iv administered as bolus dose measured at 90 mins by PET imaging analysis; assay type: ADME, organism-based, Macaca mulatta; details: rhesus monkey, in vivo
[34] = Drug uptake in monkey hypothalamus at 4.92 to 6.6 mCi, iv administered as bolus dose measured at 90 mins by PET imaging analysis; assay type: ADME, organism-based, Macaca mulatta; details: rhesus monkey, in vivo
Nociceptin receptor = Nociceptin receptor (Homo sapiens, UniProt P41146); assay: Displacement of [3H]nociceptin from human recombinant NOP receptor expressed in CHO cells after 60 mins by microbeta scintillation counting; assay type: cell-based
Nociceptin receptor, sequence (P41146 whole entry): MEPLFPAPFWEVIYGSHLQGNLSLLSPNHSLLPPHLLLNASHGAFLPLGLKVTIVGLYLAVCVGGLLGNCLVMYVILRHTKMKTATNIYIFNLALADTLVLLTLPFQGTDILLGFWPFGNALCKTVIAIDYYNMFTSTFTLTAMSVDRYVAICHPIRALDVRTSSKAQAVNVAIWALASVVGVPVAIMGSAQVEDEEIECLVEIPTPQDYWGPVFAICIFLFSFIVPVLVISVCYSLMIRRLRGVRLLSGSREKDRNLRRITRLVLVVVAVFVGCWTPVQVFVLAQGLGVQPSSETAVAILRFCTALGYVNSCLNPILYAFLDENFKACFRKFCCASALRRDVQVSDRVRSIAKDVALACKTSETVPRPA

[35] = Lipophilicity, log D of the compound by radiometric method; assay type: physicochemical; details: octanol/water
Outline: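 log D at pH 7.4 measured radiometrically on the carbon-11-labelled form of the ligand. Six determinations, reported as mean ± SD.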

CC(C)N(C)C(=O)[C@@H](Cc1ccccc1F)CN1CCC2(CC1)OCCc1cc(F)sc12
SUV (Brain [1]): 453%
Drug uptake (Brain [2]): Not Active
Drug uptake (Brain [3]): Active

CC(C)N(C)C(=O)[C@H](Cc1ccccc1F)CN1CCC2(CC1)OCCc1cc(F)sc12
logD [4]: 4.47

CNC(=O)[C@@H](Cc1ccccc1Cl)CN1CCC2(CC1)OCCc1cc(F)sc12
SUV (Brain [1]): 280%
Drug uptake (Brain [2]): Not Active
Drug uptake (Brain [3]): Active

CNC(=O)[C@H](Cc1ccccc1Cl)CN1CCC2(CC1)OCCc1cc(F)sc12
logD [4]: 3.9

CC(C)N([11CH3])C(=O)[C@@H](Cc1ccccc1F)CN1CCC2(CC1)OCCc1cc(F)sc12
Drug uptake [5]: Not Active
Drug uptake [6]: Not Active
Drug uptake [7]: Not Active
Drug uptake [8]: Not Active
Drug uptake [9]: Not Active
Drug uptake [10]: Active
Drug uptake [11]: Active
Drug uptake [12]: Active
Drug uptake [13]: Active
Drug uptake [14]: Active
Drug uptake [15]: Not Active
Drug uptake [16]: Not Active
Drug uptake [17]: Not Active
Drug uptake [18]: Not Active
Drug uptake [19]: Not Active
Drug uptake [20]: Active
Drug uptake [21]: Active
Drug uptake [22]: Active
Drug uptake [23]: Active
Drug uptake [24]: Active

[11CH3]NC(=O)[C@@H](Cc1ccccc1Cl)CN1CCC2(CC1)OCCc1cc(F)sc12
Drug uptake [25]: Not Active
Drug uptake [26]: Not Active
Drug uptake [27]: Not Active
Drug uptake [28]: Not Active
Drug uptake [29]: Not Active
Drug uptake [10]: Active
Drug uptake [11]: Active
Drug uptake [12]: Active
Drug uptake [13]: Active
Drug uptake [14]: Active
Drug uptake [30]: Not Active
Drug uptake [31]: Not Active
Drug uptake [32]: Not Active
Drug uptake [33]: Not Active
Drug uptake [34]: Not Active
Drug uptake [20]: Active
Drug uptake [21]: Active
Drug uptake [22]: Active
Drug uptake [23]: Active
Drug uptake [24]: Active

NC(=O)[C@@H](Cc1ccccc1Cl)CN1CCC2(CC1)OCCc1cc(F)sc12
Ki (Nociceptin receptor): 0.101 nM

NC(=O)[C@H](Cc1ccccc1Cl)CN1CCC2(CC1)OCCc1cc(F)sc12
Ki (Nociceptin receptor): 17.1 nM

CNC(=O)[C@@H](Cc1ccccc1F)CN1CCC2(CC1)OCCc1cc(F)sc12 [NOP-1A]
SUV (Brain [1]): 280%
Drug uptake (Brain [2]): Not Active
Drug uptake (Brain [3]): Active
logD [35]: 3.41
